{"source": "paper PMC6563393", "about": "(Molecular Imaging, 2019)", "key": {"[1]": {"target": "recombinant human PD-L1(B7-H1)-His-tag protein (human) (UniProt Q9NZQ7)", "experiment": "AlphaScreen or HTRF"}, "[2]": {"target": "endogenous PD-L1 on MDAMB231 and H226 cells (human (endogenous in MDAMB231 and H226)) (UniProt Q9NZQ7)"}, "[3]": {"system": "hPD-L1, CHO, MDAMB231, SUM149, H226, and H1155 cells", "experiment": "[^18F]FPy-WL12 in vitro uptake assay", "format": "cell-based", "settings": "blocking with 1 µM unmodified WL12; 1 hour at 37°C", "how_it_was_run": "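Cells were lifted with non-enzymatic dissociation buffer. 1 × 10⁶ cells in PBS with 2 mM EDTA and 1% FBS were incubated with 1 µCi radiotracer for 1 h at 37°C, washed three times with cold PBS, and bound activity was gamma-counted. CHO-hPD-L1 cells were kept in F-12K/10% FBS with 2 mg/mL G418. SUM149 cells were grown in Ham's F-12/5% FBS with insulin and hydrocortisone. Runs were in triplicate, repeated three times.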"}, "[4]": {"experiment": "Ex vivo biodistribution, hPD-L1 xenografts", "format": "in vivo, NSG mice", "settings": "female, NSG, mouse, hPD-L1 tumor (xenograft), iv, 740 kBq, total radioactivity", "how_it_was_run": "(§1)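 Female NSG mice (6–8 weeks) bearing subcutaneous CHO/hPD-L1 and parental CHO tumours received radiotracer iv in saline (from 5% DMSO/Tween 20 stock). For blocking, it was coinjected with 50 µg unmodified peptide. Mice were dissected at 10, 60 and 120 min (n = 4 per time point). Blood, tumours and tissues were weighed and gamma-counted with triplicate radioactive standards. Values are %ID/g, mean ± SEM, compared by unpaired two-tailed t test.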"}, "hPD-L1 tumors": {"system": "hPD-L1 tumors", "experiment": "Ex vivo biodistribution, hPD-L1 xenografts", "format": "in vivo, NSG mice", "settings": "co-injected with 50 µg blocking dose of WL12", "how_it_was_run": "as §1"}, "[5]": {"experiment": "Ex vivo biodistribution, MDAMB231 xenografts", "format": "in vivo, NSG mice", "settings": "female, NSG, mouse, MDAMB231 tumor (xenograft), iv, 740 kBq, total radioactivity", "how_it_was_run": "(§2)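 Female NSG mice (6–8 weeks) with subcutaneous xenografts got 740 kBq radiotracer in 200 µL iv. The radiotracer was reconstituted in saline with 5% DMSO and Tween 20, then diluted in saline. Mice were killed at 120 min (MDAMB231 also 60 min, plus a group coinjected with 50 µg unmodified peptide). Blood, tumour and tissues were weighed and gamma-counted with triplicate standards. %ID/g reported as mean ± SEM.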"}, "[6]": {"experiment": "Ex vivo biodistribution, SUM149 xenografts", "format": "in vivo, NSG mice", "settings": "female, NSG, mouse, SUM149 tumor (xenograft), iv, 740 kBq, total radioactivity", "how_it_was_run": "as §2"}, "[7]": {"experiment": "Ex vivo biodistribution, H226 xenografts", "format": "in vivo, NSG mice", "settings": "female, NSG, mouse, H226 tumor (xenograft), iv, 740 kBq, total radioactivity", "how_it_was_run": "as §2"}, "[8]": {"experiment": "Ex vivo biodistribution, normal tissues", "format": "in vivo, NSG mice", "settings": "at all the time points (10, 60, 120 minutes); blocking dose had minimal effect", "how_it_was_run": "as §1"}}}
{"molecule": "^19FPy-WL12, nonradioactive analog of the radiotracer (WL12 acylated with 6-fluoronicotinate) (peptide)", "values": [{"measurement": "IC50", "setting": "[1]", "result": 31.7, "unit": "nM"}, {"measurement": "Ki", "setting": "[1]", "result": 14.8, "unit": "nM"}]}
{"molecule": "[^18F]FPy-WL12, radiotracer (WL12 acylated with 6-[^18F]fluoronicotinate) (peptide)", "values": [{"measurement": "tumor uptake in MDAMB231 xenografts at 120 minutes, ex vivo biodistribution", "setting": "[2]", "result": 2.15, "unit": "%ID/g"}]}
{"molecule": "CCCC[C@H]1C(=O)N(C)[C@@H](CCCC)C(=O)N[C@@H](CCCNC(=O)c2ccc(F)nc2)C(=O)N[C@H](C(=O)NCC(N)=O)CSCC(=O)N[C@@H](Cc2ccc(O)cc2)C(=O)N(C)[C@@H](C)C(=O)N[C@@H](CC(N)=O)C(=O)N2CCC[C@H]2C(=O)N[C@@H](Cc2c[nH]cn2)C(=O)N[C@@H](CC(C)C)C(=O)N2C[C@H](O)C[C@H]2C(=O)N[C@@H](Cc2c[nH]c3ccccc23)C(=O)N[C@@H](CO)C(=O)N[C@@H](Cc2cn(C)c3ccccc23)C(=O)N1C", "note": "[[^18F]FPy-WL12]", "values": [{"measurement": "[^18F]FPy-WL12 uptake in cells coincubated with unmodified WL12", "setting": "[3]", "result": "significantly reduced"}, {"measurement": "tissue uptake at 1 h", "setting": "[4]", "result": "7.16 ± 1.67", "unit": "%ID/g"}, {"measurement": "reduction in the uptake in hPD-L1 tumors by blocking dose", "setting": "hPD-L1 tumors", "result": 85, "unit": "%"}, {"measurement": "tissue uptake at 2 h", "setting": "[5]", "result": "2.15 ± 0.1", "unit": "%ID/g"}, {"measurement": "tissue uptake at 2 h", "setting": "[6]", "result": "1.43 ± 0.11", "unit": "%ID/g"}, {"measurement": "tissue uptake at 2 h", "setting": "[7]", "result": "2.77 ± 0.31", "unit": "%ID/g"}, {"measurement": "accumulation in liver and kidneys", "setting": "[8]", "result": "high"}]}
{"molecule": "WL12, PD-L1-binding peptide (14-amino acid cyclic peptide)", "values": [{"measurement": "IC50", "setting": "[1]", "result": 26.4, "unit": "nM"}, {"measurement": "Ki", "setting": "[1]", "result": 12.3, "unit": "nM"}]}
